From paper PMC5131535 (ACS chemical neuroscience, 2016)
Several values for one entry are separate records, joined by “and”; a condition that tells them apart may be missing. Equal values may be shown once. Read-outs that look alike come from different tables or passages of the source. Blank lines part the entries; values can stand above or below the compound they belong to.

Legend:
Kir7.1-M125R = biological target: T1, Kir7.1-M125R (Homo sapiens, UniProt O60928, M125R); assay: Tl+ flux assay in T-REx-HEK293 cells expressing Kir7.1-M125R; assay type: cell-based
T1 sequence (O60928 1-360 M125R): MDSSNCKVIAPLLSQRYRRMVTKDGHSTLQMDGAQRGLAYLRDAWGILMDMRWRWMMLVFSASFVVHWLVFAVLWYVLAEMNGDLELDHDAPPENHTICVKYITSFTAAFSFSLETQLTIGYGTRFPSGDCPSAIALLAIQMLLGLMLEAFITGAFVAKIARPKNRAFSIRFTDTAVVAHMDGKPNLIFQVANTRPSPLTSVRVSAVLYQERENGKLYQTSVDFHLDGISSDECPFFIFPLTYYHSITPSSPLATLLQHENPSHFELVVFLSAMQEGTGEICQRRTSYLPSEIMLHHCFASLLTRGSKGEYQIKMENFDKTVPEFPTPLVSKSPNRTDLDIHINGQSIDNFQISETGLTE
How it was run: (§1)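 Tetracycline-inducible stable T-REx-HEK-293 lines, induced overnight with 1 µg/ml tetracycline in DMEM/10% dialyzed FBS. Cells loaded 1 hr with 1.2 µM Thallos-AM in HBSS/20 mM HEPES pH 7.3 with 0.01% Pluronic F-127. Baseline fluorescence (ex 470, em 540 nm) read at 1 Hz before adding stimulus buffer with 1.8 mM Tl₂SO₄. Traces normalized to first point and vehicle-subtracted; slope taken 5–20 s post-Tl⁺; IC50 by nonlinear regression of CRCs.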

Kir7.1 [1] = biological target: T2, Kir7.1 (Homo sapiens, UniProt O60928, M125R); assay: Whole-cell patch clamp electrophysiology, Kir7.1; assay type: cell-based; details: Kir7.1 IC50 (Patch clamp), -120 mV
T2 sequence (O60928 1-360 M125R): T1 sequence (O60928 1-360 M125R)
How it was run: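 Human Kir7.1 (WT or mutant) was transiently co-transfected with EGFP into HEK-293T cells, which were replated next day on poly-L-lysine coverslips. Whole-cell clamp used bath 5 mM KCl, pH 7.4, and pipette 135 mM KCl, pH 7.3. Cells were held at −75 mV, stepped 500 ms to −120 mV, then ramped to 120 mV, every 5 s. Increasing test-compound doses were superfused, then BaCl₂ block; current read at −120 mV; variable-slope Hill fit, mean of n = 5.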

Kir2.2 = biological target: T3, Kir2.2 (Homo sapiens, UniProt Q14500); assay: Tl+ flux selectivity assay, Kir2.2; assay type: cell-based; details: Thallium flux, Kir7.1 over Kir2.2
T3 sequence (Q14500 1-433): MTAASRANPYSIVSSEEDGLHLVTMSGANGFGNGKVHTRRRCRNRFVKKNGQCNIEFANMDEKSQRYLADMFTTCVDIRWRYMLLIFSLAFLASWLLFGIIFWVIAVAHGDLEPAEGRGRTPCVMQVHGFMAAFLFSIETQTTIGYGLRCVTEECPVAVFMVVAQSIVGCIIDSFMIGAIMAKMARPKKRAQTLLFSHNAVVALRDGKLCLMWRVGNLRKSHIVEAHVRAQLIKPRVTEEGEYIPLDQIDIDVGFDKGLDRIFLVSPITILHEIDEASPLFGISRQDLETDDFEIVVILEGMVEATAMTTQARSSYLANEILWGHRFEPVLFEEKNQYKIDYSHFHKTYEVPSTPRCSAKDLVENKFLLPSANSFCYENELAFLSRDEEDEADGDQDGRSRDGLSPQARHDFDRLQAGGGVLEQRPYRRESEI

[2] = Protein binding in plasma; details: rat
[3] = Protein binding in plasma; details: mouse
Kir1.1 = assay: Tl+ flux selectivity assay, Kir1.1; assay type: cell-based; details: Thallium flux, Kir7.1 over Kir1.1
How it was run: as §1

Kir6.2/SUR1 = Kir6.2/SUR1 (Homo sapiens, UniProt Q14654); assay: Tl+ flux selectivity assay, Kir6.2/SUR1; assay type: cell-based; details: Thallium flux, Kir7.1 over Kir6.2/SUR1
Chain of Kir6.2/SUR1 (Q14654 whole entry): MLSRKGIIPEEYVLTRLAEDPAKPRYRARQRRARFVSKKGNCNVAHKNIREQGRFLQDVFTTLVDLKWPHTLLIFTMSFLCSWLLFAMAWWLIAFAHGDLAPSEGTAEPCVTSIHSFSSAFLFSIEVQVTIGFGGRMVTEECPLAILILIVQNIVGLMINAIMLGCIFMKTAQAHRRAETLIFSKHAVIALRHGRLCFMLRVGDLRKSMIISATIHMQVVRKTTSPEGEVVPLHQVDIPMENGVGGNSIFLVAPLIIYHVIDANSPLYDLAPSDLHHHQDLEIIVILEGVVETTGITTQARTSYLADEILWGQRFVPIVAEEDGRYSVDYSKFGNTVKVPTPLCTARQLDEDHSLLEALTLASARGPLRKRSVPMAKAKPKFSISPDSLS
Chain of Kir6.2/SUR1 (Q09428 whole entry partner): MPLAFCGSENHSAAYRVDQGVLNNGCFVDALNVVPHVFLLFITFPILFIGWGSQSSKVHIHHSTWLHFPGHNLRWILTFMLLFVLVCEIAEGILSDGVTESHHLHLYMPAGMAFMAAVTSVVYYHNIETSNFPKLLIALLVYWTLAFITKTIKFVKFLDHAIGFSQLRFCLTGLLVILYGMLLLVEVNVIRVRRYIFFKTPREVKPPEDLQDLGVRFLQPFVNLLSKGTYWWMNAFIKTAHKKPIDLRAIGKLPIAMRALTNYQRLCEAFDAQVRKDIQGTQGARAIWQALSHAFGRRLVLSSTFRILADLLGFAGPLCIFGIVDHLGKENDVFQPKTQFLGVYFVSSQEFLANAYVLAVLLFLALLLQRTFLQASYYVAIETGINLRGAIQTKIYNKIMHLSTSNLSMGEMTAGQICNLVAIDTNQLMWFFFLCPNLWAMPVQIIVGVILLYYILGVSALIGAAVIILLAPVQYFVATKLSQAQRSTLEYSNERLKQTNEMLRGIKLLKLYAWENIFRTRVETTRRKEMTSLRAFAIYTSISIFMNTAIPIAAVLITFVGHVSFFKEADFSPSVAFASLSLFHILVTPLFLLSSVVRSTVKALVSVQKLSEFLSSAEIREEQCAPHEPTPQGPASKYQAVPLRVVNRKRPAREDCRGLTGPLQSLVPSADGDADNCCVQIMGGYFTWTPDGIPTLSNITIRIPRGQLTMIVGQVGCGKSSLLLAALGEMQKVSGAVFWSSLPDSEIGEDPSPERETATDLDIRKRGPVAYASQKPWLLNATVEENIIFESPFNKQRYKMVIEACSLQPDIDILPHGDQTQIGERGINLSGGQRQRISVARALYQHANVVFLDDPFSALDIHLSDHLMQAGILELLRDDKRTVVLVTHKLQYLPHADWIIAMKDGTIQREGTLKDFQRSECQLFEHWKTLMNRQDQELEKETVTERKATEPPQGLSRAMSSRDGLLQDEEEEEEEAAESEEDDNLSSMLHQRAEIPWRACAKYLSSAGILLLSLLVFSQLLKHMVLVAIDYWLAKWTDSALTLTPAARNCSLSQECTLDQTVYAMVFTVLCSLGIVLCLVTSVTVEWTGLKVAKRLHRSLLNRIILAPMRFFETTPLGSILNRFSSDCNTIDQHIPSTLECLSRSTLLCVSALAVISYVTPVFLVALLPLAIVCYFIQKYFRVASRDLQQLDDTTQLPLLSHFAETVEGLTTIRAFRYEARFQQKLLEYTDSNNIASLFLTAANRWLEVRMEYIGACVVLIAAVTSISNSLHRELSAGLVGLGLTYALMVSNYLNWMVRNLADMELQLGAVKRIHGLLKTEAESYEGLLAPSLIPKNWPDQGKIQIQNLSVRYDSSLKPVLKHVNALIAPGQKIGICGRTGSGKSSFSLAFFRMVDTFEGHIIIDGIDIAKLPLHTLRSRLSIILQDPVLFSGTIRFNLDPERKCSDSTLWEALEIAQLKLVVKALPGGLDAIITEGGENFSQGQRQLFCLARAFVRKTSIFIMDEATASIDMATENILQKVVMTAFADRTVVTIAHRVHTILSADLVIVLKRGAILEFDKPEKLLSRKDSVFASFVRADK
How it was run: as §1

Kir4.1 = biological target: T4, Kir4.1 (Homo sapiens, UniProt P78508); assay: Tl+ flux selectivity assay, Kir4.1; assay type: cell-based; details: Thallium flux, Kir7.1 over Kir4.1
T4 sequence (P78508 1-379): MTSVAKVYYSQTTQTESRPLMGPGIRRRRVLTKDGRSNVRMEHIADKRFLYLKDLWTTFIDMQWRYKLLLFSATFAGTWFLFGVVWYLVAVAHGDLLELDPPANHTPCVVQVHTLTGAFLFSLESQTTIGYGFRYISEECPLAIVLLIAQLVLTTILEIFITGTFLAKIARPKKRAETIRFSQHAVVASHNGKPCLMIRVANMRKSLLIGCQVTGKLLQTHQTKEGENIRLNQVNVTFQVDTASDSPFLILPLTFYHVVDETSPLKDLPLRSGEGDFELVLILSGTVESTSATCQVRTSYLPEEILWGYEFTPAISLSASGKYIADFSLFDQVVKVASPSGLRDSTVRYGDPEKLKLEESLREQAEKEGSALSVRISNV
How it was run: as §1

Kir2.1 [4] = biological target: T5, Kir2.1 (Homo sapiens, UniProt P63252); assay: Tl+ flux selectivity assay, Kir2.1; assay type: cell-based; details: Thallium flux, Kir7.1 over Kir2.1
T5 sequence (P63252 1-427): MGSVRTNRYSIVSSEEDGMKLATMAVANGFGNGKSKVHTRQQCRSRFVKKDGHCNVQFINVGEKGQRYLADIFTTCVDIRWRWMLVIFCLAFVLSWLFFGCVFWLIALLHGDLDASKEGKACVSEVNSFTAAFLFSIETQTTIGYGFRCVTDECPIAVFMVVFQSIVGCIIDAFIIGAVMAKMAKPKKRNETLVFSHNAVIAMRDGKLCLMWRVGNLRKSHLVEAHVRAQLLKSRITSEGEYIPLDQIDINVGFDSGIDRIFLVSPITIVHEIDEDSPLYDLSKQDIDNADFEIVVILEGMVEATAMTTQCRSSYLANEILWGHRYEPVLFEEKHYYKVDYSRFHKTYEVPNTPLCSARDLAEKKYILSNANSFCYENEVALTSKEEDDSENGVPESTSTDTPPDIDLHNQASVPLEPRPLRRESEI
How it was run: as §1

Kir2.3 = biological target: T6, Kir2.3 (Homo sapiens, UniProt P48050); assay: Tl+ flux selectivity assay, Kir2.3; assay type: cell-based; details: Thallium flux, Kir7.1 over Kir2.3
T6 sequence (P48050 1-445): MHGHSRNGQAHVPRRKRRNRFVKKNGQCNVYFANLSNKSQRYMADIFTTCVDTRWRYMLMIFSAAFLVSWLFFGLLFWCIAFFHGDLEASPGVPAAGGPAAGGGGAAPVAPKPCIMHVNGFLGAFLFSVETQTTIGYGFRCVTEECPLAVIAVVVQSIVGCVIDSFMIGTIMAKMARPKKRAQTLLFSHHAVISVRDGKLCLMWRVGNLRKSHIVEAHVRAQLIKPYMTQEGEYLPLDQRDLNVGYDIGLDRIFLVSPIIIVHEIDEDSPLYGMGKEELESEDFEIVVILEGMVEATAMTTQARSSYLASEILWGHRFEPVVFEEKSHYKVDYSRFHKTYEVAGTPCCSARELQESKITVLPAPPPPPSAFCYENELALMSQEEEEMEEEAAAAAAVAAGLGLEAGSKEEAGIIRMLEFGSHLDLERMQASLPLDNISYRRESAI

[5] = Protein binding in plasma; details: human
ROMK [6] = details: read-out: ROMK IC50 EP, cited from earlier work
Kir7.1 [7] = details: read-out: Kir7.1 IC50 EP, cited from earlier work
Kir2.1 [8] = biological target: T5, Kir2.1; details: read-out: Kir2.1 IC50; at pH 8.0; ref [24]; cited from earlier work
ROMK [9] = details: read-out: ROMK IC50 Tl+; ref [16]; cited from earlier work

IC50 (Kir7.1-M125R): 1700 nM
IC50 (Kir7.1 [1]): 470 nM
Kir Channel Selectivity (Fold) 2.2 (Kir2.2): >18 Fold
fraction unbound [2]: 0.036
fraction unbound [3]: 0.056
Kir Channel Selectivity (Fold) 6.2 (Kir6.2/SUR1): 1 Fold
Kir Channel Selectivity (Fold) 4.1 (Kir4.1): >18 Fold
Kir Channel Selectivity (Fold) 2.1 (Kir2.1 [4]): >18 Fold
Kir Channel Selectivity (Fold) 2.3 (Kir2.3): >18 Fold
fraction unbound [5]: 0.011
SMILES: CC(C)(C)OC(=O)NC1CCN(Cc2cc(Cl)c3cccnc3c2O)CC1 [Compound 11, tert-Butyl (1-((5-chloro-8-hydroxyquinolin-7-yl)methyl)piperidin-4-yl)carbamate]
Kir Channel Selectivity (Fold) 1.1 (Kir1.1): >18 Fold

SMILES: COc1ccc(CNCc2cccc3ccccc23)cc1 [ML133]
IC50 (ROMK [6]; ref [24]): > 300000 nM
IC50 (Kir7.1 [7]; ref [24]): 33000 nM
IC50 (Kir2.1 [8]): 300 nM

SMILES: O=[N+]([O-])c1ccc(CN2CCOCCOCCN(Cc3ccc([N+](=O)[O-])cc3)CCOCC2)cc1 [VU590]
IC50 (ROMK [6]; ref [16]): 240 nM
IC50 (ROMK [9]): 300 nM
IC50 (Kir7.1 [7]; ref [16]): ~8000 nM and 8000 nM
